Screening data: PubChem, several laboratories
Only some compounds are listed: those with a hit (about 1.6% of all), similar ones and a draw of the others.
MT1-MMP act inh: MT1-MMP (human) activation inhibition | GFP/RFP ratio change, % at 20 µM | actives 0.061% (n = 360,000) | HT1080 RFP-PRO-GFP cells, GFP/RFP ratio fluorescence, overnight; percent of plate control window, DMSO zero;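 active = GFP/RFP ratio change of at least 30% with cell ATP level not reduced by more than half and red fluorescence within 50% of control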
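system = RFP-PRO-GFP reporter HT1080 cells | dosing = 20 µM single dose, 1% DMSO | timing = overnight cell settling, then overnight compound exposure, 37 °C, 5% CO2 | read-out basis = GFP/RFP fluorescence ratio | controls = DMSO and RFP-L50D-GFP cell wells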
SKN-1 inh: inhibitors of C. elegans SKN-1. C. elegans VP596 Pgst-4::GFP/RFP ratio, acrylamide-induced, 24 h. inhibition, % at 21.8 µM. actives 0.49% (n = 360,000). AID 624304;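 active = interference check ratio from 0.5 to 1.5 plus GFP to RFP signal ratio inhibition reaching or exceeding a fixed threshold, cut at about 30% in these data, passing the limit was not always enough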
p-CIP stab down: lowers stability of the mouse p/CIP coactivator protein. F442A p/CIP-EGFP cells, EGFP fluorescence, 16 h. decrease of EGFP signal, % at 10 µM. actives 0.01% (n = 290,000). AID 1984;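 active = EGFP signal decrease of at least 30% at 10 µM or well 3 SD below plate mean, unless failing retest; inactive = the rest, including hits failing retest or dose response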
MsrA act: bovine methionine sulfoxide reductase A activation | purified bovine MsrA, absorbance read-out | activation, % at 10.6 µM | actives 0.3% (n = 360,000); in the data active = activation above about 7.5%;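 also: 0% = vehicle and 100% = reference activator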
MsrA inhibitor: inhibitors of bovine MsrA | actives 0.75% (n = 360,000) | inhibition, % at 15.5 µM | AID 651718 | purified bovine MsrA, absorbance read-out;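 also: 0% = vehicle wells with enzyme and 100% = reference inhibitor wells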
MsrA inh confirm: confirmation of bovine MsrA inhibitors; actives 41% (n = 2,300); purified bovine MsrA, absorbance read-out; shares compounds with MsrA inhibitor; inhibition, % at 15.5 µM;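 also: coupled to thioredoxin reductase with NADPH and selenocystamine and DMSO as substrate; 0% = vehicle only and 100% = full effect of reference inhibitor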
* marks the source's active call; other numbers are inactive results; · = no result shown. Rule as the data show it, unless noted: active = inhibition above about 4.5%; inactive = the rest.

SMILES	MT1-MMP act inh	SKN-1 inh	p-CIP stab down	MsrA act	MsrA inhibitor	MsrA inh confirm
COc1ccc(-c2ncn(CCc3ccccc3OC)c2CC(C)C)cc1	·	·	·	·	1	·
CC(C)[C@H](NC(=O)C1CC1)C(=O)N1CCC[C@H]1C(=O)NCc1ccccc1	·	·	·	·	0	·
COC(=O)/C(=C1/Oc2ccc(C)cc2S1)C(F)(F)F	0	1	-5	-14	9.6*	11*
O=C(O)c1ccc(-c2nc3ccccc3s2)o1	2	-3	4	-4	5.2*	4
COc1ccc(-n2nc([N+](=O)[O-])c(=NCCCN3CCCC3=O)n2O)cc1	-3	-9	6	-1	4.8*	0
Nc1nc2c(ncn2[C@@H]2O[C@H](C(=O)NCC(c3ccccc3)c3ccccc3)[C@@H](O)[C@H]2O)c(=O)[nH]1	·	·	·	·	1	·
C/C(CCC(C)C)=N\Nc1ccc(S(N)(=O)=O)cc1[N+](=O)[O-]	1	-5	14	-13	10*	7.8*
CCc1cccc(C)c1NC(=O)c1cc(=O)[nH]c2ccc(S(=O)(=O)N3CCOCC3)cc12	1	-4	·	-1	17*	28*
O=C(c1ccccc1)N1CCC2CCN(S(=O)(=O)c3ccccc3)CC21 (stereo not drawn)	·	·	·	·	0	·
Cc1ccc(/C=N/NC(=O)c2nnn(-c3nonc3N)c2-c2ccc3c(c2)OCO3)s1	1	-10	-5	-5	5.0*	4.6*
Cc1ccccc1Nc1ncnc2[nH]ncc12	-3	19	·	-1	14*	12*
CC(=O)Nc1ccc(N=C(C2=C(O)c3ccccc3C2=O)c2ccccc2)cc1	-13	7	26	-7	4.7*	4
NC(=O)CN1C(=O)C(O)(CC(=O)/C=C\c2ccc3c(c2)OCO3)c2ccccc21 (stereo not drawn)	-10	-8	2	-5	4.8*	4
COC(=O)C1=C(C)N(Cc2ccc(C(F)(F)F)cc2)C(=NCc2ccccc2C(F)(F)F)NC1c1ccc(C(F)(F)F)cc1 (stereo not drawn)	·	·	·	·	-1	·
Cc1ccc(C(C)C)cc1OCC(=O)Nc1nnc(C2CC2)s1	5	6	·	-3	0	·
CCOC(=O)C(=CNc1cccc(N)n1)C(=O)OCC	0	14	0	-4	6.5*	4.8*
COc1cccc(C(=O)N[C@H](C(=O)N2CCC[C@H]2C(=O)NCc2ccccc2)C2CCCCC2)c1	·	·	·	·	1	·
CCN(CC)c1ccc(C=Nc2cccc(S(=O)(=O)N3CCOCC3)c2)c(O)c1	3	-1	·	-5	5.8*	5.2*
CCOc1cc(/C=C2/NC(=O)NC2=O)cc([N+](=O)[O-])c1O	19	-5	-10	-15	5.6*	4
C=CS(=O)(=O)N[C@@H](CSSC[C@H](NS(=O)(=O)C=C)C(=O)OC)C(=O)OC	·	·	·	·	0	·
C#CCNC(=O)C[C@H]1C[C@@]2(C(=O)OC)C(=C[C@H](COCc3ccccc3)O[C@@H]2C)N(Cc2ccc3c(c2)OCO3)C1=O	·	·	·	·	1	·
COc1cc(C2Nc3ccc4ccccc4c3C3=C2C(=O)CC(C)(C)C3)ccc1OCC(=O)O (stereo not drawn)	-1	5	-3	-5	2	·
O=C(Nc1cccc(C(=O)O)c1)/C(=C\c1ccc2c(c1)OCO2)NC(=O)c1ccc(Br)cc1	9	0	12	-19	6.1*	2
Cc1cc2n(n1)C(c1ccsc1)Nc1ccccc1-2 (stereo not drawn)	-3	16	5	-3	1	·
CCc1c(-c2ccccc2Br)ncn1CCc1ccccc1OC	·	·	·	·	1	·
SMILES	MT1-MMP act inh	SKN-1 inh	p-CIP stab down	MsrA act	MsrA inhibitor	MsrA inh confirm
CC1CCN(C2=NC(=O)/C(=C/c3ccccc3F)S2)CC1	-1	-2	1	-3	5.4*	4
O=S(=O)(N1CCCCC1)n1nnc2cc3ccccc3cc21	·	·	·	·	1	·
CC(=O)C1=CCN(C)CC1	·	·	·	·	-1	·
COc1ccc(CNC(=O)c2ccc(=O)oc2)cc1OC	4	-19	-5	-7	9.9*	8.7*
COc1cccc(/C=N/Nc2nc3ccccc3[nH]2)c1O	7	0	4	-1	5.9*	5.2*
COc1cc(Nc2cc(C)n(-c3ccc(Cl)c(OC)c3)c(=O)c2)ccc1Cl	·	·	·	·	1	·
